Hits are enriched below; roughly 3.6% of the tested compounds scored in any of these assays.
PERK inhibitor: block of dimerizer-induced PERK translation repression, primary screen, PERK inhibitor project, CHO PERK-DD cells, SEAP luminescence, HTS; Eukaryotic translation initiation factor 2-alpha kinase 3 (Homo sapiens), Q9NZJ5; CHO PERK-DD fusion, SEAP luminescence translation reporter; inhibition, % at 5.6 µM; actives 0.17% (n = 220,000); AID 1416, 2008;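 active means inhibition above the mean inhibition of all tested compounds plus 3 SD, set separately per screening campaign, cut at about 2.9% in these data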;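 further: PERK kinase domain activated by AP20187 dimerizer at 100 nM; 0% = DMSO with dimerizer and 100% = rapamycin at 8.4 µM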
Target sequence (Q9NZJ5 whole entry, looked up, the tested form may be a part): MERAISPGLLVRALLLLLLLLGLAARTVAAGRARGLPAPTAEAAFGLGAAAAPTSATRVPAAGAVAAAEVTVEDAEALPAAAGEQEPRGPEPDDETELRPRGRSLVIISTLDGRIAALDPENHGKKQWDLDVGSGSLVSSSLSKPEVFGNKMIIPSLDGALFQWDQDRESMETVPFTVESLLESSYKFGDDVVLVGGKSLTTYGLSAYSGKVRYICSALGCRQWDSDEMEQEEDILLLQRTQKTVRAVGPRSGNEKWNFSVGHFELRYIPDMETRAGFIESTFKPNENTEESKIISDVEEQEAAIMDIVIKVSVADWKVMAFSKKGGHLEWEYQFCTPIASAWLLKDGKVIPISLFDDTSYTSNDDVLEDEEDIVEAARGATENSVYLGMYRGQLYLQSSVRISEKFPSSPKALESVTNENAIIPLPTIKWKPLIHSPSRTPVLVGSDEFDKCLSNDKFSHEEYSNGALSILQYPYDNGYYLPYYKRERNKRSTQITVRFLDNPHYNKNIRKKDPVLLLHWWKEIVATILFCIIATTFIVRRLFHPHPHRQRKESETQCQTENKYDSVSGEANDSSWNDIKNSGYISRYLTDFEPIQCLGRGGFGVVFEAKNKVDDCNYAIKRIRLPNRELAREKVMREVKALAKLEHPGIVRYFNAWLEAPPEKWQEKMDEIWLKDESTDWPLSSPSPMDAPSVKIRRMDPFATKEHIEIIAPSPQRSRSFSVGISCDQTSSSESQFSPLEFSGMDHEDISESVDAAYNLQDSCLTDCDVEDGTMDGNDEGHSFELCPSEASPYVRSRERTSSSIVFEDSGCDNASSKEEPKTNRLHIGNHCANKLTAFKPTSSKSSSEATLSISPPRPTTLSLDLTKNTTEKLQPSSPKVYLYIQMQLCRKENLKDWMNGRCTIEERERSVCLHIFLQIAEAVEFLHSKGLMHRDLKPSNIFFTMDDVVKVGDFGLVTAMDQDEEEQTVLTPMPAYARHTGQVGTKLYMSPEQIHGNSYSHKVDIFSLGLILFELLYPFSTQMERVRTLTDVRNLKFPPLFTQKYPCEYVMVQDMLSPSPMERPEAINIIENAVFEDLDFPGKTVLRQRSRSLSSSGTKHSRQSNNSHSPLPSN
Hsp70 activator: Hsp70 transcriptional activators, primary screen, cell-based, HeLa, Hsp70 promoter luciferase, luminescence, 10 µM; HeLa Hsp70 promoter luciferase reporter; scaled: vehicle 0, proteasome-inhibitor control 100%; activation, % at 10 µM; actives 0.04% (n = 200,000);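 active means activation above the mean across all tested compounds plus 3 SD, cutoff set per campaign, cut at about 5.5% in these data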;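 further: 100% = MG132 at 30 µM as the positive control and 0% = DMSO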
AHR act: AHR activators, primary screen, cell-based, luminescence, luciferase reporter, human. actives 2.5% (n = 320,000). activation, % at 5 µM. AHR-responsive luciferase reporter cells. Aryl hydrocarbon receptor (Homo sapiens), P35869; in the data active means activation above about 47%;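 further: 0% = vehicle wells and 100% = reference agonist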
STAT3 act-1: IL-6 driven STAT3 reporter potentiators, primary screen, U3A cells, luciferase, luminescence, MLSCN library | AID 871, 2007 | actives 0.91% (n = 190,000) | IL-6 STAT3-luciferase reporter; 100% = signal with IL-6 EC80 alone | activation (% of control), % at 5.6 µM;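 active means activation above the screen-wide mean of compound activation plus 3 SD, cut at about 130% in these data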;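 further: 0% = background luminescence of wells with medium and substrate only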
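Assay system – human STAT1-deficient U3A cells with stable STAT3-luciferase reporter · Also added – IL-6 (33 ng/mL) · Schedule – compound 1 h, then IL-6 6 h at 37 °C · Technique – reporter luminescence signal · Evaluation – % activation versus median of IL-6-stimulated wells · Benchmarks – IL-6-only wells as 100% reference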
HSF1 inh: HSF1 inhibitors in luciferase reporter cells, primary screen, cell-based, NIH3T3, luminescence; actives 0.77% (n = 300,000); NIH3T3-HGL HSE-luciferase, MG132-induced, luminescence 8 h; hits give low values; activity change, negative = inhibition, % at 7.5 µM (by protocol); AID 2098, 2009;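 active means more than half of replicate wells show activity change below -50%, luminescence cut by over half; inconclusive means some wells, but at most half, below -50%; inactive means no replicate well below -50%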;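 further: luciferase reports HSF-1 transcriptional activity via heat shock element; 0% = median of DMSO wells and -100% = zero luminescence signal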
PolyA inh: polyadenylation inhibitors in yeast reporter cells, primary screen, luminescence, S. cerevisiae. S. cerevisiae SKY197-pL101 polyadenylation reporter, beta-gal luminescence; efflux-impaired pdr1/pdr3 knockout yeast; score 100 = 6 SD above DMSO. activity score, % at 12 µM. actives 0.02% (n = 300,000). AID 1875, 2009;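 active means lowest replicate activity score at least 50, where 100 means six control SD above control mean; inconclusive means lowest score under 50 but half or more replicates reach 50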;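 further: yeast exposed to compound for 9 h at 30 °C; higher score means more reporter readthrough which indicates perturbed polyadenylation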
STAT3 act-2: STAT3 reporter potentiators, retest of hits, confirmation, U3A cells, luciferase, luminescence; shares compounds with STAT3 act-1; IL-6 potentiation; U3A cells lack STAT1; 100 means same as IL-6 alone; AID 1267, 2008; potentiation (% of control), % at 5.7 µM; actives 64% (n = 1,200);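 active means percent activation of the STAT3 luciferase reporter above a set limit taken from the earlier primary screen, cut at about 130% in these data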;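 further: 0% = background signal of medium plus substrate and 100% = median of IL-6 with DMSO wells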
NFkB act 2: NF-kB reporter activators in human cells, counter-screen for STAT3 activator project | activation (% of control), % at 5.7 µM | shares compounds with STAT3 act-1 | NF-kappaB reporter activation | actives 11% (n = 1,200) | AID 1309, 2008; in the data active means activation above about 120%;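 further: reporter induced by TNF-alpha stimulation; 100% = median of stimulated DMSO wells and 0% = no signal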
STAT1 act STAT3c: STAT1 reporter activators, IFN-gamma induced, counter-screen for STAT3 activator project, cell-based, NIH 3T3, luciferase luminescence | shares compounds with STAT3 act-1 | NIH 3T3 STAT1-luciferase reporter | activation (% of control), % at 5.7 µM | actives 13% (n = 1,200) | AID 1318, 2008;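 active means activation above the solvent-only control well mean plus 3 SD, set per screening run, cut at about 120% in these data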;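 further: 100% = IFN-gamma with DMSO median signal so 100% means no change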
* = called active by the depositor; ? = inconclusive; · = no result shown.

SMILES	PERK inhibitor	Hsp70 activator	AHR act	STAT3 act-1	HSF1 inh	PolyA inh	STAT3 act-2	NFkB act 2	STAT1 act STAT3c
CN(C)S(=O)(=O)c1ccc(C(=O)Oc2cc(=O)[nH]c3ccccc23)cc1	1	0	16	154*	-3	5	124	100	98
COc1cc2ccccc2cc1C(=O)NC1CCCCC1	·	·	-2	·	·	·	·	·	·
c1ccc(NCc2cccnc2)cc1	2	0	1	102	·	·	·	·	·
O=C(O)C(Cc1ccccc1)N1C(=O)c2cccc3cccc(c23)C1=O (stereo unspecified)	0	0	12	144*	-6	13	143*	105	93
O=C1/C(=C\c2ccco2)SC(=S)N1Cc1ccccc1	2	0	20	168*	-5	-6	157*	100	98
CC(=O)c1cccc(NC(=O)c2ccc3c(c2)OCO3)c1	·	·	23	·	12	-14	·	·	·
CCN(C1CCS(=O)(=O)C1)S(=O)(=O)c1ccc(OC)c(OC)c1 (stereo unspecified)	·	·	3	·	-7	-8	·	·	·
O=C(c1ccc(N2CCOCC2)c([N+](=O)[O-])c1)N1CCCC(C(F)(F)F)C1 (stereo unspecified)	·	·	-5	·	-5	-7	·	·	·
CCc1nnc2n1N=C(c1ccc(Cl)cc1)CS2	·	·	1	·	-3	-3	·	·	·
NNc1nc2c(Cl)ccc(Cl)c2s1	0	0	56*	146*	8	-16	125	103	90
O=c1cc(-c2ccccc2)[nH]n1-c1nc2ccccc2s1	1	0	37	138*	21	-2	123	126*	118
CCn1c(NC(=O)c2ccccc2)nc2ccccc21	-2	·	45	·	8	-10	·	·	·
COc1ccc(S(=O)(=O)Nc2c(C(=O)O)[nH]c3ccccc23)c(OC)c1	1	0	23	166*	-5	5	159*	105	100
COCCn1nnnc1CN1CCC(NC(=O)c2ccc(Br)cc2)CC1	-1	0	0	106	-3	-2	·	·	·
O=c1cc(-c2ccccc2)nc2n1Cc1ccccc1-2	-1	0	111*	155*	0	-13	133*	114	118
Cc1cccc(NC2CCCCC2NS(=O)(=O)c2ccccc2)c1 (stereo unspecified)	·	·	·	·	0	-15	·	·	·
CCC/C=C1/CCCOC(C(=O)NCc2ccc(C)o2)(C(F)(F)F)C1 (stereo unspecified)	·	·	4	·	·	·	·	·	·
Cc1ccc(OCCC(=O)N(CC(=O)Nc2ccccc2C(F)(F)F)Cc2ccco2)cc1	·	·	0	·	3	28	·	·	·
CC(C)C(=O)N1CCN(c2ccccc2NC(=O)c2ccc(C#N)cc2F)CC1	0	0	32	137*	-6	1	138*	119	111
COc1ccccc1CCNC(=O)C(=O)NCC1OCCN1S(=O)(=O)c1ccc(C)cc1 (stereo unspecified)	·	·	1	·	4	7	·	·	·
CC1(C)Cc2c(cnn2-c2ccc(F)cc2)C(NC(=O)CCCN2CCCCC2=O)C1 (stereo unspecified)	·	·	-2	·	1	1	·	·	·
CCC(=O)N(Cc1c(C)nn(-c2ccccc2)c1Cl)c1ccc(Cl)cc1	-1	0	-1	105	2	-11	·	·	·
CCOCCCNC(=O)c1ccc2c(c1)N(CC)C(=O)c1ccccc1S2=O (stereo unspecified)	·	·	9	·	-9	-2	·	·	·
N#Cc1ccc(/C=C\c2nccc3c2[nH]c2ccccc23)cc1	0	0	41	157*	8	-7	141*	103	103
C=C(C)COc1ccc2c(C)c(CCC(=O)NC3CC3)c(=O)oc2c1	·	·	-2	·	-5	-18	·	·	·
SMILES	PERK inhibitor	Hsp70 activator	AHR act	STAT3 act-1	HSF1 inh	PolyA inh	STAT3 act-2	NFkB act 2	STAT1 act STAT3c
CC(=O)Nc1ccc(NC(=O)c2ccc(CSc3ccccc3)o2)cc1	0	0	6	144*	-7	5	113	105	107
Nc1nc(N)c(N=Nc2ccc(Cl)cc2)c(=O)[nH]1	0	0	8	101	2	19	·	·	·
c1ccc(-c2cc3ccccc3nc2N2CCCC2)cc1	-1	0	10	136*	-3	-18	95	103	97
Cc1ncc([N+](=O)[O-])n1CC(=O)Nc1cccc(C(F)(F)F)c1	·	·	3	·	-6	-26	·	·	·
CCn1c(SCC(=O)N/N=C/C=C\c2ccccc2[N+](=O)[O-])nc2ccccc21	-1	-1	33	86	-2	13	·	·	·
CCN(CC)S(=O)(=O)c1ccc(C(=O)Nc2cc(C)on2)cc1	·	·	0	·	-3	1	·	·	·
COc1ccc(OC)c(CNC(=O)CCN2C(=O)COc3ccccc32)c1	0	0	8	105	1	2	·	·	·
Cc1cccc(C2c3[nH]c4ccccc4c3CCN2C(=O)c2ccc(=O)[nH]c2)n1 (stereo unspecified)	1	0	11	143*	0	11	120	101	99
c1ccc2c(c1)ncc1cccn12	1	0	11	143*	-2	8	138*	98	90
O=S(=O)(Nc1nc2ccccc2s1)c1ccc(Cl)s1	0	0	15	138*	7	20	121	105	102
Cc1cc(Nc2nc(Cl)c(Cl)cc2Cl)n(-c2ccccc2)n1	0	0	68*	143*	-8	-21	123	109	106
S=C(Nc1ccc(Nc2ccccc2)cc1)N1CCN(c2ncccn2)CC1	0	0	-1	90	3	-5	·	·	·
CN1CN(C)C(c2ccncc2)=C1c1ccncc1	0	·	-1	·	0	10	·	·	·

Bioassay records as filed in PubChem.
